Results on one molecule are retold here after ChEMBL document CHEMBL4680118, “Cerpegin-derived furo[3,4-c]pyridine-3,4(1H,5H)-diones enhance cellular response to interferons by de novo pyrimidine biosynthesis inhibition” (Eur J Med Chem, 2020).

Calls of active or inactive are those of the source. No cut-off for these calls is given here.

Type in all cases: cell-based
For test [1], the target named is T1, Dihydroorotate dehydrogenase (quinone), mitochondrial (Homo sapiens, UniProt Q02127). Nature of the test: Inhibition of DHODH in HEK293 cells assessed as reduction in number of viable cells at 6 to 193 uM measured upto 72 hrs by Celltiter-Glo assay. The note with it: dose 6-193 µM, time hrs <=72. Summed up: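 HEK-293 ISRE-Luc cells in DMEM with 10% FCS at 37°C, 5% CO2, treated with compound or DMSO; viable cells quantified by ATP content (CellTiter-Glo luminescence) after 24, 48 and 72 h. Expressed as percent of untreated cells at t = 0 h; means ± SD of two independent experiments.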
Background: ATP-based viability assays read luminescence as a measure of living cells.

Test [2] concerns the target T1, Dihydroorotate dehydrogenase (quinone), mitochondrial. Nature of the test: Inhibition of DHODH in human HEK293 cells assessed as reduction in intracellular pyrimidine level measured after 24 hrs by HPLC coupled spectrophotometry. Summed up: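 HEK-293 cells plated at 1×10^6 per well, treated 24 h later with compound (80 µM final) or DMSO for 24 h. Pellets deproteinized with 6% perchloric acid, neutralized with Na2CO3, analysed by C18 HPLC at 45°C with ion-pair phosphate/MeOH gradient, detected at 254 nm against reference nucleoside calibration curves. Normalized to viable cell number and DMSO controls.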

For test [3] the target is unchanged. The experiment in a line: Inhibition of DHODH in human HEK-293 cells transfected with ISRE-luciferase reporter gene assessed as increase in IFN-alpha mediated cellular response at 80 uM in presence of orotate measured after 24 hrs by luciferase reporter gene assay. The note with it: HEK293. Summed up: (§1)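 ISRE-Luc HEK-293 cells exposed to increasing IFN-α concentrations with DMSO or compound (80 µM), supplemented with uridine (125 µM) or with 3 mM orotate or DHO. Reporter luciferase read after 24 h, normalized to DMSO + IFN-α 250 IU/ml. Means ± SD of three independent experiments; two-way ANOVA.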

Test [4] has the same target. Nature of the test: Inhibition of DHODH in human HEK-293 cells transfected with ISRE-luciferase reporter gene assessed as increase in IFN-alpha mediated cellular response at 80 uM in presence of DHO measured after 24 hrs by luciferase reporter gene assay. The note with it: HEK293. Summed up: as §1
In general terms: In a reporter assay the amount or activity of a reporter protein is the signal.

For test [5] the target is unchanged. The experiment in a line: Inhibition of DHODH in human HEK293 cells transfected with ISRE-luciferase reporter gene assessed as increase in 30 IU/ml IFN-alpha stimulated IFIT3 mRNA expression at 80 uM measured after 16 hrs by RT-qPCR analysis relative to control. Summed up:
(§2)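 ISRE-Luc HEK cells co-treated with increasing IFN-α concentrations and DMSO or compound (80 µM) for 16 h. Total RNA extracted from 2×10^5 cells with DNase step; qPCR 35 cycles. CT values normalized to RPL13A and unstimulated controls (2^-ΔΔCT), expressed as fold change versus DMSO alone. Three independent experiments; two-way ANOVA with Bonferroni.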

Test [6] shares this target. The experiment in a line: Inhibition of DHODH in human HEK293 cells transfected with ISRE-luciferase reporter gene assessed as increase in INFgamma-stimulated cellular response at 80 uM measured after 24 hrs by luciferase reporter gene assay. Summed up:
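ISRE-Luc HEK-293 cells were treated with DMSO or compound at 80 μM, with or without recombinant IFN-γ at 150 IU/ml. Firefly luciferase was read 24 h later with Bright-Glo or Britelite, 0.1 s luminescence. Signal was normalized to DMSO + IFN-γ. Values are means ± SD of three independent experiments; two-tailed t-test.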

Test [7] shares this target. The experiment in a line: Inhibition of DHODH in human HEK293 cells assessed as increase in gammaH2AX phosphorylation measured after 24 hrs by immunostaining based flow cytometry. Summed up: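 Cells treated 24 h with compound (80 µM), harvested, trypsinized, fixed 30 min in 4% PFA, permeabilized 5 min. Stained with anti-γH2AX mouse monoclonal (1/400) or isotype control, 45 min at 4°C, then Alexa Fluor 488 anti-mouse secondary (1/500) 45 min at 4°C. Analysed by flow cytometry; means ± SD of three independent experiments.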
A general note: In flow cytometry, cells or beads pass a laser one at a time.

For test [8] the target is unchanged. Nature of the test: Inhibition of DHODH in human HEK293 cells transfected with ISRE-luciferase reporter gene assessed as increase in 60 IU/ml IFN-alpha stimulated ISG15 mRNA expression at 80 uM measured after 16 hrs by RT-qPCR analysis relative to control. Summed up: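 HEK-293 ISRE-Luc cells (DMEM, 10% FCS, 37°C, 5% CO2) were given increasing IFN-α doses together with DMSO or compound at 80 μM, then harvested at 16 h. RNA was extracted from 2×10^5 cells with DNase treatment. Transcripts were run by qPCR for 35 cycles and normalized to RPL13A and to unstimulated controls by 2^-ΔΔCT. Values are fold change versus DMSO; three independent experiments; two-way ANOVA with Bonferroni.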

Test [9] has the same target. Nature of the test: Inhibition of DHODH in human HEK293 cells transfected with ISRE-luciferase reporter gene assessed as increase in 30 IU/ml IFN-alpha stimulated IFITM3 mRNA expression at 80 uM measured after 16 hrs by RT-qPCR analysis relative to control. Summed up: as §2
Test [10] shares this target. Nature of the test: Inhibition of DHODH in human HEK293 cells transfected with ISRE-luciferase reporter gene assessed as increase in 30 IU/ml IFN-alpha stimulated MX2 mRNA expression at 80 uM measured after 16 hrs by RT-qPCR analysis relative to control. Summed up: as §2
The target is the same in test [11]. The experiment in a line: Inhibition of DHODH in human HEK293 cells transfected with ISRE-luciferase reporter gene assessed as increase in 250 IU/ml IFN-alpha stimulated IFIT5 mRNA expression at 80 uM measured after 16 hrs by RT-qPCR analysis relative to control. Summed up:
as §2

For test [12] the target is unchanged. The experiment in a line: Inhibition of DHODH in human HEK293 cells transfected with ISRE-luciferase reporter gene assessed as increase in 125 IU/ml IFN-alpha stimulated PKR mRNA expression at 80 uM measured after 16 hrs by RT-qPCR analysis relative to control. Summed up: as §2
The target is the same in test [13]. The experiment in a line: Inhibition of DHODH in […] treated with R848 stimulated cell supernatant assessed as increase in IFN-gamma-containing conditioned supernatant-stimulated cellular response at 80 uM measured after 24 hrs by luciferase reporter gene assay. Summed up:
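Donor PBMCs were activated for 24 h with R848 at 5 µg/ml, and the supernatants (containing IFN-γ) were collected. HEK-293 ISRE-Luc reporter cells, not PBMCs, were then stimulated with these supernatants diluted 1/8 to 1/64, in the presence of DMSO or compound at 80 μM. Luciferase was read at 24 h and normalized to cells given the 1/8 dilution. Three independent experiments; two-way ANOVA with Bonferroni.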

The target is the same in test [14]. Nature of the test: Inhibition of DHODH in human HEK-293 cells transfected with ISRE-luciferase reporter gene assessed as increase in 150 IU/ml IFN-alpha mediated cellular response at 80 uM in presence of P300/CBP measured after 24 hrs by luciferase reporter gene assay. Particulars: HEK293. Summed up:
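ISRE-Luc HEK-293 cells given IFN-α (150 IU/ml) alone or with test compound (80 µM), with or without the MRE11 inhibitor mirin, ATR inhibitor AZD6738, CHK1 inhibitor PF477736 or P300/CBP inhibitor C636. Firefly luciferase read 24 h later, normalized to IFN-α alone. Means ± SD of at least three independent experiments.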

T1 sequence (Q02127 whole entry): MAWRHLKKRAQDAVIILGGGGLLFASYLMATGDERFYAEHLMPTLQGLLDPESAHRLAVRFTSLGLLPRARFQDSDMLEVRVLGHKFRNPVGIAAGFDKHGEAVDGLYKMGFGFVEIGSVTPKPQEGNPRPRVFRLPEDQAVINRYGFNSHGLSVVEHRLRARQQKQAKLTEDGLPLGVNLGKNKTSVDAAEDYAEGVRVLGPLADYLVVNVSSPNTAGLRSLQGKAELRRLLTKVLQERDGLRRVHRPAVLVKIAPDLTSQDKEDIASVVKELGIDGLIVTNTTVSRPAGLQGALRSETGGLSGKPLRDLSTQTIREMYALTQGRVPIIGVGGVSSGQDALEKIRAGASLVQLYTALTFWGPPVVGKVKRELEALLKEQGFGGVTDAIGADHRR

As to `O=C1OC2(CCCCC2)c2ccn(C3CC3)c(=O)c21`, the inhibition entry in [1] and in test [2] was “Active” in each case. For the same molecule, the result in test [3] and in test [14] was inactive. Moreover, the outcome in test [4], in [6], in test [7] and in test [13] was Active. Further, the fold change (FC) in test [5] is 39; in [8], 163; in [9], 6; in test [10], 7; in [11], 5; in [12], 3.
